Source: ChEMBL document CHEMBL5058577, “EUbOPEN Chemogenomics Library 2 (Multiplex)” (2022)

System: HEK-293T
Assay: Multiplex assay against HEK293T
Type: toxicity, cell-based
Details: human
Method in brief: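 Cells stained live at seeding with Hoechst33342, BioTracker Green Microtubule Cytoskeleton Dye, MitoTracker Red and Annexin V Alexa Fluor 680 were imaged on a CQ1 microscope at 37°C and 5% CO2 after compound addition. Their classification by CellPathfinder machine-learning gating ran from Hoechst high-intensity objects versus normal cells, to healthy, pyknosed or fragmented nuclei among normal cells, to mitotic or apoptotic among pyknosed cells. Tubulin, mitochondrial-mass and membrane-permeability phenotypes are per cents of healthy-nucleus cells.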

[1] = 12 h, 1 µM, compound concentration 1 uM, replicate 1
[2] = 12 h, 1 µM, compound concentration 1 uM, replicate 2
[3] = 12 h, 10 µM, compound concentration 10 uM, replicate 1
[4] = 12 h, 10 µM, compound concentration 10 uM, replicate 2
[5] = 24 h, 1 µM, compound concentration 1 uM, replicate 1
[6] = 24 h, 1 µM, compound concentration 1 uM, replicate 2
[7] = 24 h, 10 µM, compound concentration 10 uM, replicate 1
[8] = 24 h, 10 µM, compound concentration 10 uM, replicate 2
[9] = 48 h, 1 µM, compound concentration 1 uM, replicate 1
[10] = 48 h, 1 µM, compound concentration 1 uM, replicate 2
[11] = 48 h, 10 µM, compound concentration 10 uM, replicate 1
[12] = 48 h, 10 µM, compound concentration 10 uM, replicate 2

With `COc1ccccc1N1CCN(C[C@@H](C(=O)NC(C)(C)C)c2ccccc2)CC1.Cl.Cl` the “Population Apoptotic (%)” value [1] was 24%, the “Population Fragmented Nuclei (%)” value [1] was 7% and the “Population Healthy Nuclei (%)” value [1] was 77%. The “Population Hoechst High Intensity Objects (%)” value [1] was 7%, the “Population Membrane Permeable-Phenotype (%)” value [1] was 0% and the “Population Mitochondria Different-Phenotype (%)” value [1] was 48%. For the same molecule, the “Population Mitotic Cells (%)” value [1] was 75%, the “Population Normal (%)” value [1] was 92% and the “Population Pyknosed Nuclei (%)” value [1] was 14%. The “Population Tubulin-Different-Phenotype (%)” value [1] was 47%, the “Total Cell Count” value [1] was 434 and the “Population Apoptotic (%)” value [2] was 42%. For the same molecule, the “Population Fragmented Nuclei (%)” value [2] was 4%, the “Population Healthy Nuclei (%)” value [2] was 76% and the “Population Hoechst High Intensity Objects (%)” value [2] was 6%. For the same molecule, the “Population Mitochondria Different-Phenotype (%)” value [2] was 77%, the “Population Mitotic Cells (%)” value [2] was 57% and the “Population Normal (%)” value [2] was 93%. The “Population Pyknosed Nuclei (%)” value [2] was 19%, the “Population Tubulin-Different-Phenotype (%)” value [2] was 35% and the “Total Cell Count” value [2] was 300. For the same molecule, the “Population Apoptotic (%)” value [3] was 62%, the “Population Fragmented Nuclei (%)” value [3] was 7% and the “Population Healthy Nuclei (%)” value [3] was 69%. The “Population Hoechst High Intensity Objects (%)” value [3] was 7%, the “Population Membrane Permeable-Phenotype (%)” value [3] was 0% and the “Population Mitochondria Different-Phenotype (%)” value [3] was 88%. For the same molecule, the “Population Mitotic Cells (%)” value [3] was 37%, the “Population Normal (%)” value [3] was 92% and the “Population Pyknosed Nuclei (%)” value [3] was 23%. The “Population Tubulin-Different-Phenotype (%)” value [3] was 74%, the “Total Cell Count” value [3] was 333 and the “Population Apoptotic (%)” value [4] was 58%. The “Population Fragmented Nuclei (%)” value [4] was 5%, the “Population Hoechst High Intensity Objects (%)” value [4] was 16% and the “Population Mitochondria Different-Phenotype (%)” value [4] was 79%. The “Population Mitotic Cells (%)” value [4] was 41%, the “Population Normal (%)” value [4] was 83% and the “Population Pyknosed Nuclei (%)” value [4] was 25%. For the same molecule, the “Population Tubulin-Different-Phenotype (%)” value [4] was 59%, the “Total Cell Count” value [4] was 231 and the “Population Apoptotic (%)” value [5] was 19%. The “Population Fragmented Nuclei (%)” value [5] was 8%, the “Population Healthy Nuclei (%)” value [5] was 81% and the “Population Hoechst High Intensity Objects (%)” value [5] was 4%. For the same molecule, the “Population Membrane Permeable-Phenotype (%)” value [5] was 0%, the “Population Mitochondria Different-Phenotype (%)” value [5] was 31% and the “Population Mitotic Cells (%)” value [5] was 80%. For the same molecule, the “Population Normal (%)” value [5] was 95%, the “Population Pyknosed Nuclei (%)” value [5] was 9% and the “Population Tubulin-Different-Phenotype (%)” value [5] was 29%. The “Total Cell Count” value [5] was 563, the “Population Apoptotic (%)” value [6] was 34% and the “Population Fragmented Nuclei (%)” value [6] was 11%. The “Population Healthy Nuclei (%)” value [6] was 76%, the “Population Hoechst High Intensity Objects (%)” value [6] was 6% and the “Population Mitochondria Different-Phenotype (%)” value [6] was 54%. The “Population Mitotic Cells (%)” value [6] was 65%, the “Population Normal (%)” value [6] was 93% and the “Population Pyknosed Nuclei (%)” value [6] was 11%. For the same molecule, the “Population Tubulin-Different-Phenotype (%)” value [6] was 28%, the “Total Cell Count” value [6] was 387 and the “Population Apoptotic (%)” value [7] was 45%. The “Population Fragmented Nuclei (%)” value [7] was 8%, the “Population Healthy Nuclei (%)” value [7] was 68% and the “Population Hoechst High Intensity Objects (%)” value [7] was 7%. The “Population Membrane Permeable-Phenotype (%)” value [7] was 0%, the “Population Mitochondria Different-Phenotype (%)” value [7] was 77% and the “Population Mitotic Cells (%)” value [7] was 54%. The “Population Normal (%)” value [7] was 92%, the “Population Pyknosed Nuclei (%)” value [7] was 23% and the “Population Tubulin-Different-Phenotype (%)” value [7] was 61%. For the same molecule, the “Total Cell Count” value [7] was 377, the “Population Apoptotic (%)” value [8] was 66% and the “Population Healthy Nuclei (%)” value [8] was 76%. The “Population Hoechst High Intensity Objects (%)” value [8] was 14%, the “Population Mitochondria Different-Phenotype (%)” value [8] was 73% and the “Population Mitotic Cells (%)” value [8] was 33%. For the same molecule, the “Population Normal (%)” value [8] was 85%, the “Population Pyknosed Nuclei (%)” value [8] was 15% and the “Population Tubulin-Different-Phenotype (%)” value [8] was 48%. The “Total Cell Count” value [8] was 251, the “Population Apoptotic (%)” value [9] was 22% and the “Population Fragmented Nuclei (%)” value [9] was 13%. The “Population Healthy Nuclei (%)” value [9] was 78%, the “Population Hoechst High Intensity Objects (%)” value [9] was 2% and the “Population Membrane Permeable-Phenotype (%)” value [9] was 1%. The “Population Mitochondria Different-Phenotype (%)” value [9] was 19%, the “Population Mitotic Cells (%)” value [9] was 77% and the “Population Normal (%)” value [9] was 97%. For the same molecule, the “Population Pyknosed Nuclei (%)” value [9] was 8%, the “Population Tubulin-Different-Phenotype (%)” value [9] was 18% and the “Total Cell Count” value [9] was 908. For the same molecule, the “Population Apoptotic (%)” value [10] was 38%, the “Population Fragmented Nuclei (%)” value [10] was 10% and the “Population Healthy Nuclei (%)” value [10] was 80%. For the same molecule, the “Population Hoechst High Intensity Objects (%)” value [10] was 6%, the “Population Membrane Permeable-Phenotype (%)” value [10] was 0% and the “Population Mitochondria Different-Phenotype (%)” value [10] was 37%. For the same molecule, the “Population Mitotic Cells (%)” value [10] was 61%, the “Population Normal (%)” value [10] was 93% and the “Population Pyknosed Nuclei (%)” value [10] was 9%. For the same molecule, the “Population Tubulin-Different-Phenotype (%)” value [10] was 20%, the “Total Cell Count” value [10] was 480 and the “Population Apoptotic (%)” value [11] was 50%. For the same molecule, the “Population Fragmented Nuclei (%)” value [11] was 14%, the “Population Healthy Nuclei (%)” value [11] was 72% and the “Population Hoechst High Intensity Objects (%)” value [11] was 6%. For the same molecule, the “Population Membrane Permeable-Phenotype (%)” value [11] was 0%, the “Population Mitochondria Different-Phenotype (%)” value [11] was 59% and the “Population Mitotic Cells (%)” value [11] was 49%. The “Population Normal (%)” value [11] was 93%, the “Population Pyknosed Nuclei (%)” value [11] was 13% and the “Population Tubulin-Different-Phenotype (%)” value [11] was 44%. For the same molecule, the “Total Cell Count” value [11] was 467, the “Population Apoptotic (%)” value [12] was 62% and the “Population Fragmented Nuclei (%)” value [12] was 10%. For the same molecule, the “Population Healthy Nuclei (%)” value [12] was 76%, the “Population Hoechst High Intensity Objects (%)” value [12] was 5% and the “Population Mitochondria Different-Phenotype (%)” value [12] was 58%. The “Population Mitotic Cells (%)” value [12] was 37%, the “Population Normal (%)” value [12] was 94% and the “Population Tubulin-Different-Phenotype (%)” value [12] was 36%. The “Total Cell Count” value [12] was 375.
